# Key:
# Mus musculus [1] = species on record: Mus musculus; assay: animal or person; format: functional; conditions: 0.5 h, read-out: MED
# Mus musculus [2] = species on record: Mus musculus; format: functional
# Mus musculus [3] = species on record: Mus musculus; assay: Protective activity against Maximal Electroshock seizures(MES) at 60 min was determined; format: functional; conditions: 1 h
# Mus musculus [4] = assay: The compound was tested for Ataxia(ATAX) by the inverted screen test, after intraperitoneal administration at 120 min; format: functional; conditions: ip, 2 h
# Mus musculus [5] = species on record: Mus musculus; assay: Protective activity against Maximal Electroshock seizures(MES) in mice was determined at 90 min; format: functional; conditions: 1.5 h
# Mus musculus [6] = assay: The compound was tested for Ataxia(ATAX) by the inverted screen test after (ip) administration at 120 min; format: functional; conditions: 2 h
# Mus musculus [7] = assay: The compound was tested for Ataxia(ATAX) by the inverted screen test, after oral administration in mouse at 60 min; format: functional; conditions: 1 h
# In short: (§1)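 Mice were dosed orally, with doses calculated as free base. They were placed on an inverted square of wire mesh, and falling off was scored as impairment. Ten mice per dose were tested at the stated time, giving an ED50 with 95% confidence interval.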
# Rattus norvegicus [8] = species on record: Rattus norvegicus; assay: Protective activity was determined against Maximal Electroshock seizures(MES) in rat at 60 min; format: functional; conditions: 1 h
# In short: (§2)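 Rats were dosed orally and tested against maximal electroshock, with the test time after dosing given per line. Doses were calculated as free base. ED50 is reported with 95% confidence interval.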
# Mus musculus [9] = species on record: Mus musculus; assay: The compound was tested for protective activity against Maximal Electroshock seizures(MES) at 60 min in mice; format: functional; conditions: 1 h
# Mus musculus [10] = species on record: Mus musculus; assay: Protective activity was determined against Maximal Electroshock seizures(MES) in mouse at 30 min; format: functional; conditions: 0.5 h
# In short: (§3)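 Male Swiss-Webster mice (25–32 g, fed) were dosed orally, with the compound in water or in a 0.2% (hydroxymethyl)cellulose suspension and doses calculated as free base. Absence of tonic hind-limb extension counted as protection. Ten mice per dose were used, giving an ED50 with 95% confidence interval.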
# Mus musculus [11] = assay: The compound was tested for Ataxia(ATAX) by the inverted screen test, after intraperitoneal administration at 120 min in mice; format: functional; conditions: ip, 2 h
# Rattus norvegicus [12] = assay: The compound was tested for Ataxia(ATAX) by the inverted screen test, after oral administration in rat at 240 min; conditions: 4 h
# Mus musculus [13] = assay: The compound was tested for Ataxia(ATAX) by the inverted screen test, after oral administration in mouse at 120 min; format: functional; conditions: 2 h
# In short: as §1
# Mus musculus [14] = species on record: Mus musculus; assay: Protective activity was determined against Maximal Electroshock seizures(MES) in mouse at 120 min; format: functional; conditions: 2 h
# In short: as §3
# Rattus norvegicus [15] = species on record: Rattus norvegicus; assay: Protective activity was determined against Maximal Electroshock seizures(MES) in rat at 30 min; format: functional; conditions: 0.5 h
# In short: as §2
Compound,minimal effective dose (Mus musculus [1]) [mg/kg],MAD (Mus musculus [2]) [mg/kg],other results
N#Cc1ccccc1NC(=O)Nc1ccncc1,> 300,100,
O=C(Nc1ccncc1)Nc1ccccc1C(F)(F)F,100,300,
O=C(Nc1ccncc1)Nc1ccccc1Br,100,>300,
Cc1ccc(NC(=O)Nc2ccncc2)cc1,> 300,100,
Cc1cccc(Cl)c1NC(=O)Nc1c(C)cccc1Cl,> 300,>300,
Cc1cccc(Cl)c1NC(=O)Nc1cccnc1,100,300,
Cc1cccc(C)c1NC(=O)Nc1ccc([N+](=O)[O-])cc1,> 300,>300,
O=C(Nc1ccccn1)Nc1c(Cl)cccc1Cl,> 300,100,
O=C(Nc1ccncc1)Nc1ccc(F)cc1,300,300,
O=C(Nc1ccncc1)Nc1ccc(Oc2ccccc2)cc1,> 300,>300,
Cc1cc(C)c(NC(=O)Nc2ccncc2)c(Cl)c1,100,>300,
CCOC(=O)c1ccccc1NC(=O)Nc1ccncc1,300,>300,
Cc1cccc(C)c1NC(=O)N1CCN(C)CC1,100,300,
Cc1cc(NC(=O)Nc2c(C)cccc2Cl)ccn1,30,100,
O=C(Nc1ccncc1)Nc1ccccc1[N+](=O)[O-],300,>300,
CC(C)c1cccc(C(C)C)c1NC(=O)Nc1ccncc1,> 300,>300,
COc1ccccc1NC(=O)Nc1ccncc1,100,>300,
CC(C)c1ccccc1NC(=O)Nc1ccncc1,100,300,
Cc1c(Cl)cccc1NC(=O)Nc1ccncc1,> 300,>300,

Compound,minimal effective dose (Mus musculus [1]) [mg/kg],MAD (Mus musculus [2]) [mg/kg],other results
CC(C)c1ccc(NC(=O)Nc2ccncc2)cc1,> 300,>300,
CC(=O)c1ccc(NC(=O)Nc2ccncc2)cc1,> 300,>300,
O=C(Nc1ccncc1)Nc1cccc(C(F)(F)F)c1,> 300,>300,
O=C(Nc1ccncc1)Nc1cccc([N+](=O)[O-])c1,> 300,>300,
O=C(Nc1ccncc1)Nc1c(Cl)cc(Cl)cc1Cl,300,300,
O=C(Nc1ccncc1)Nc1ccc(Cl)cc1,> 300,>300,
Nc1ccc(NC(=O)Nc2ccncc2)cc1,> 300,300,
O=C(Nc1ccncc1)Nc1ccccc1F,100,100,
O=C(Nc1ccncc1)Nc1ccc(I)cc1,> 300,>300,
CCOC(=O)c1ccc(NC(=O)Nc2ccncc2)cc1,> 300,>300,
O=C(Nc1ccccc1)Nc1ccncc1,100,300,
Cc1cccc(C)c1NC(=O)Nc1ccccn1,300,>300,
O=C(Nc1ccncc1)Nc1c(Cl)cccc1CO,> 300,300,
Cc1cccc(Cl)c1NC(N)=O,100,300,
Cc1cccc(Cl)c1NC(=O)NCc1ccncc1,> 300,>300,
CN(C)c1ccccc1NC(=O)Nc1ccncc1,100,100,
O=C(Nc1ccncc1)Nc1ccccc1O,> 300,>300,
Cc1ccccc1NC(=O)Nc1ccncc1,100,>300,
O=C(Nc1ccncc1)Nc1c(Cl)cccc1Cl,100,>300,ED50 (Mus musculus [3]): 30 mg/kg; ED50 (Mus musculus [4]): 293 mg/kg

Compound,minimal effective dose (Mus musculus [1]) [mg/kg],MAD (Mus musculus [2]) [mg/kg],other results
O=C(Nc1ccncc1)Nc1ccc(Cl)cc1Cl,> 300,>300,
O=C(Nc1ccncc1)Nc1ccccc1Cl,100,>300,
Cc1cc(C)c(NC(=O)Nc2ccncc2)c(C)c1,30,300,
CC(C)NC(=O)Nc1ccncc1,300,300,
Cc1cccc(C)c1NC(=O)Nc1ccncc1,30,100,ED50 (Mus musculus [5]): 21 mg/kg; ED50 (Mus musculus [6]): 138 mg/kg
O=C(Nc1ccncc1)Nc1ccccc1C(=O)O,> 300,>300,
COc1cc(C)c(NC(=O)Nc2ccncc2)c(C)c1,> 300,>300,
O=C(Nc1ccncc1)Nc1c(Cl)cccc1C(F)(F)F,100,300,
Cc1cccc(C)c1NC(=O)Nc1cccnc1,100,300,
Cc1cccc(NC(=O)Nc2ccncc2)c1,> 300,>300,
Cc1cccc(Cl)c1NC(=O)Nc1ccccn1,100,>300,
CCc1cccc(CC)c1NC(=O)Nc1ccncc1,30,100,
Nc1ccccc1NC(=O)Nc1ccncc1,> 300,>300,
Cc1cccc(Cl)c1NC(=O)Nc1ccncc1,30,300,ED50 (Mus musculus [7]): 210 mg/kg; ED50 (Rattus norvegicus [8]): 9.2 mg/kg; ED50 (Mus musculus [9]): 46 mg/kg; ED50 (Mus musculus [10]): 14 mg/kg; ED50 (Mus musculus [11]): 251 mg/kg; ED50 (Rattus norvegicus [12]): 408 mg/kg
O=C(Nc1cccnc1)Nc1c(Cl)cccc1Cl,> 300,300,
Cc1ccc(NC(=O)Nc2ccncc2)c(C)c1,> 300,>300,
O=C(Nc1ccncc1)Nc1ccccc1OCc1ccccc1,> 300,30,
O=C(Nc1ccncc1)Nc1ccc([N+](=O)[O-])cc1,> 300,>300,
O=C1NC(=O)C(c2ccccc2)(c2ccccc2)N1 [PHENYTOIN],,,ED50 (Mus musculus [13]): 78 mg/kg; ED50 (Mus musculus [14]): 8.3 mg/kg; ED50 (Rattus norvegicus [15]): 30 mg/kg; ED50 (Rattus norvegicus [12]): > 300 mg/kg

# From ChEMBL document CHEMBL1124707, “N-phenyl-N'-pyridinylureas as anticonvulsant agents” (1990)
